Laboratory results published in ChEMBL document CHEMBL1123041, “Synthesis of new bis(aminoethanethiol) (BAT) derivatives: possible ligands for 99mTc brain imaging agents” (J Med Chem, 1985).

Assays:
Rattus norvegicus [1] = test: Biodistribution in Sprague-Dawley rat kidneys(2) 15 minutes after intravenous administration, [99mTc]/[125I] IAP ratio); assay type: ADME, organism-based, Kidney; settings: in vivo, 0.25 h
Procedure, shortened: (§1)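 99mTc complex and [125I]iodoantipyrine were co-injected iv into rats. Rats were killed by cardiectomy at 2 or 15 min, and organs were excised, weighed and gamma-counted in two channels with spillover correction. The ratio is 99mTc percent dose divided by 125I percent dose in the same organ, averaged over three rats. Radiochemical purity of the complexes was >95% by reversed-phase HPLC.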

Rattus norvegicus [2] = test: Biodistribution in Sprague-Dawley rat skin 2 minutes after intravenous administration, [99mTc]/[125I] IAP ratio); assay type: ADME, organism-based, Zone of skin; settings: in vivo; procedure, shortened: as §1
Rattus norvegicus [3] = test: Biodistribution in Sprague-Dawley rat small intestine 15 minutes after intravenous administration, [99mTc]/[125I] IAP ratio); assay type: ADME, organism-based; settings: in vivo, 0.25 h; procedure, shortened: as §1
Rattus norvegicus [4] = test: Biodistribution in Sprague-Dawley rat small intestine 2 minutes after intravenous administration, [99mTc]/[125I] IAP ratio); assay type: ADME, organism-based; settings: in vivo; procedure, shortened: as §1
Rattus norvegicus [5] = test: Biodistribution in Sprague-Dawley rat spleen 15 minutes after intravenous administration, [99mTc]/[125I] IAP ratio); assay type: ADME, organism-based; settings: in vivo, 0.25 h; procedure, shortened: as §1
Rattus norvegicus [6] = test: Biodistribution in Sprague-Dawley rat spleen 2 minutes after intravenous administration, [99mTc]/[125I] IAP ratio); assay type: ADME, organism-based; settings: in vivo; procedure, shortened: as §1
Rattus norvegicus [7] = test: Biodistribution in Sprague-Dawley rat thyroid 15 minutes after intravenous administration, [99mTc]/[125I] IAP ratio); assay type: ADME, organism-based, Thyroid gland; settings: in vivo, 0.25 h; procedure, shortened: as §1
Rattus norvegicus [8] = test: Biodistribution in Sprague-Dawley rat thyroid 2 minutes after intravenous administration, [99mTc]/[125I] IAP ratio); assay type: ADME, organism-based, Thyroid gland; settings: in vivo; procedure, shortened: as §1
Rattus norvegicus [9] = test: Compound was evaluated for the biodistribution in Sprague-Dawley rats in muscle 15 minutes after intravenous administration, [99mTc]/[125I] IAP ratio); assay type: ADME, organism-based, Muscle tissue; settings: in vivo, 0.25 h; procedure, shortened: as §1
Rattus norvegicus [10] = test: Biodistribution in Sprague-Dawley rat blood 15 minutes after intravenous administration, [99mTc]/[125I] IAP ratio); assay type: ADME, organism-based; settings: in vivo, 0.25 h; procedure, shortened: as §1
Rattus norvegicus [11] = test: Biodistribution in Sprague-Dawley rat blood 2 minutes after intravenous administration, [99mTc]/[125I] IAP ratio); assay type: ADME, organism-based; settings: in vivo; procedure, shortened: as §1
Rattus norvegicus [12] = test: Biodistribution in Sprague-Dawley rat brain 15 minutes after intravenous administration, [99mTc]/[125I] IAP ratio); assay type: ADME, organism-based; settings: in vivo, 0.25 h; procedure, shortened: as §1
Rattus norvegicus [13] = test: Biodistribution in Sprague-Dawley rat brain 2 minutes after intravenous administration, [99mTc]/[125I] IAP ratio); assay type: ADME, organism-based; settings: in vivo; procedure, shortened: as §1
Rattus norvegicus [14] = test: Biodistribution in Sprague-Dawley rat heart 15 minutes after intravenous administration, [99mTc]/[125I] IAP ratio); assay type: ADME, organism-based; settings: in vivo, 0.25 h; procedure, shortened: as §1
Rattus norvegicus [15] = test: Biodistribution in Sprague-Dawley rat heart 2 minutes after intravenous administration, [99mTc]/[125I] IAP ratio); assay type: ADME, organism-based; settings: in vivo; procedure, shortened: as §1
Rattus norvegicus [16] = test: Biodistribution in Sprague-Dawley rat stomach 15 minutes after intravenous administration, [99mTc]/[125I] IAP ratio); assay type: ADME, organism-based; settings: in vivo, 0.25 h; procedure, shortened: as §1
Rattus norvegicus [17] = test: Biodistribution in Sprague-Dawley rat stomach 2 minutes after intravenous administration, [99mTc]/[125I] IAP ratio); assay type: ADME, organism-based; settings: in vivo; procedure, shortened: as §1
Rattus norvegicus [18] = test: Biodistribution in Sprague-Dawley rat kidneys(2) 2 minutes after intravenous administration, [99mTc]/[125I] IAP ratio); assay type: ADME, organism-based, Kidney; settings: in vivo; procedure, shortened: as §1
Rattus norvegicus [19] = test: Biodistribution in Sprague-Dawley rat liver 15 minutes after intravenous administration, [99mTc]/[125I] IAP ratio); assay type: ADME, organism-based; settings: in vivo, 0.25 h; procedure, shortened: as §1
Rattus norvegicus [20] = test: Biodistribution in Sprague-Dawley rat liver 2 minutes after intravenous administration, [99mTc]/[125I] IAP ratio); assay type: ADME, organism-based; settings: in vivo; procedure, shortened: as §1
Rattus norvegicus [21] = test: Biodistribution in Sprague-Dawley rat lungs(2) 15 minutes after intravenous administration, [99mTc]/[125I] IAP ratio); assay type: ADME, organism-based, Lung; settings: in vivo, 0.25 h; procedure, shortened: as §1
Rattus norvegicus [22] = test: Biodistribution in Sprague-Dawley rat lungs(2) 2 minutes after intravenous administration, [99mTc]/[125I] IAP ratio); assay type: ADME, organism-based, Lung; settings: in vivo; procedure, shortened: as §1
Rattus norvegicus [23] = test: Biodistribution in Sprague-Dawley rat muscle 2 minutes after intravenous administration, [99mTc]/[125I] IAP ratio); assay type: ADME, organism-based, Muscle tissue; settings: in vivo; procedure, shortened: as §1
Rattus norvegicus [24] = test: Biodistribution in Sprague-Dawley rat skin 15 minutes after intravenous administration, [99mTc]/[125I] IAP ratio); assay type: ADME, organism-based, Zone of skin; settings: in vivo, 0.25 h; procedure, shortened: as §1
[25] = Partition coefficient was determined at pH 7.0.; assay type: ADME; settings: octanol/water
Procedure, shortened: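 99mTc-labelled BAT complex shaken with 3 g each of 1-octanol and 0.1 M phosphate buffer (pH 7.0), vortexed 3 min at room temperature, centrifuged 5 min. Two 0.5 g samples per layer counted in a well counter; PC = cpm/g octanol over cpm/g buffer. Octanol layer repartitioned until values were consistent; usually repeated three times.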

Homo sapiens = organism: Homo sapiens; test: The human serum protein binding activity was determined; assay type: functional
Procedure, shortened: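 Equilibrium dialysis: 0.4 mL pooled human serum against 0.4 mL 0.15 M phosphate buffer pH 7.4 containing 99mTc complex (~0.025 μCi), rotated 18 h at 37 °C. Both sides weighed and counted; percent free = buffer/serum radioactivity concentration ratio × 100. Membrane counted afterwards to check membrane binding.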

Dose (Rattus norvegicus [1]): 2.47%
Dose (Rattus norvegicus [2]): 8.84%
Dose (Rattus norvegicus [3]): 11.8%
Dose (Rattus norvegicus [4]): 5.09%
Dose (Rattus norvegicus [5]): 0.206%
Dose (Rattus norvegicus [6]): 0.274%
Dose (Rattus norvegicus [7]): 0.045%
Dose (Rattus norvegicus [8]): 0.124%
Dose (Rattus norvegicus [9]): 18.5%
Dose (Rattus norvegicus [10]): 8.07%
Dose (Rattus norvegicus [11]): 13.6%
Dose (Rattus norvegicus [12]): 0.288%
Dose (Rattus norvegicus [13]): 1.28%
Dose (Rattus norvegicus [14]): 0.375%
Dose (Rattus norvegicus [15]): 1.08%
Dose (Rattus norvegicus [16]): 5.24%
Dose (Rattus norvegicus [17]): 2.23%
Dose (Rattus norvegicus [18]): 3.57%
Dose (Rattus norvegicus [19]): 22.7%
Dose (Rattus norvegicus [20]): 21.7%
Dose (Rattus norvegicus [21]): 1.57%
Dose (Rattus norvegicus [22]): 3.08%
Dose (Rattus norvegicus [23]): 9.19%
Dose (Rattus norvegicus [24]): 9.43%
Partition coefficient [25]: 46.8
Free (Homo sapiens): 46.2%
SMILES: CC(C)(S)CNCC(CN)NCC(C)(C)S.Cl.Cl.Cl (stereo unspecified)
